Blank lines part the entries; values can stand above or below the compound they belong to.
Experiments:
[1] = test system: GLUTag cells; assay: GLP-1 release from GLUTag cells; type: cell-based, murine; conditions: equimolar concentrations, 2 hours
Method in brief: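 Murine enteroendocrine GLUTag cells were grown in low-glucose GlutaMAX DMEM with 10% FBS and 1% Pen/Strep, then plated at 50,000 cells/well overnight. Cells were washed twice and preincubated 30 min in Krebs buffer with DPP4 inhibitor. Compounds from 10 mM DMSO stocks were added at 1 µM and 100 µM for 2 h, with DMSO as control. Clarified supernatant was assayed by active GLP-1 immunoassay. Two independent experiments gave 4–6 wells per condition, analysed by ANOVA.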

[2] = target: T1, G2A (GPR132) (Homo sapiens, UniProt Q9UNW8); assay: β-arrestin cell-based orphan GPCR agonist assay
T1 sequence (Q9UNW8 1-380): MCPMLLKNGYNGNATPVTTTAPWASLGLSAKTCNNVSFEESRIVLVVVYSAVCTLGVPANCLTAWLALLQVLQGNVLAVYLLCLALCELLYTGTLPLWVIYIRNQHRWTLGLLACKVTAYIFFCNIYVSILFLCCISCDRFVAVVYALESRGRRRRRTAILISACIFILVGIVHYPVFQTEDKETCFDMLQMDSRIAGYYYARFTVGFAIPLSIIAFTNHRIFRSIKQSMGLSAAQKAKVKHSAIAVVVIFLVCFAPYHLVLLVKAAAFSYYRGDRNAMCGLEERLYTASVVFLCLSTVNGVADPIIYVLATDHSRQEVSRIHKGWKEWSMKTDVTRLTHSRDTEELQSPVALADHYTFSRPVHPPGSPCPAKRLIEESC
Method in brief: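 Orphan GPCR panel, DiscoveRx β-arrestin recruitment format, agonist mode. Test compound was screened at 10 µM in singlicate. Follow-up dose-response curves were run in duplicate per dose, and EC50 was derived from them.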

[3] = target: T2, sphingosine-1-phosphate receptor 4 (S1PR4) (Homo sapiens, UniProt O95977); assay: β-arrestin cell-based GPCR agonist assay; conditions: for activation of / interaction with S1PR4 (in words): GPCR screen
T2 sequence (O95977 1-384): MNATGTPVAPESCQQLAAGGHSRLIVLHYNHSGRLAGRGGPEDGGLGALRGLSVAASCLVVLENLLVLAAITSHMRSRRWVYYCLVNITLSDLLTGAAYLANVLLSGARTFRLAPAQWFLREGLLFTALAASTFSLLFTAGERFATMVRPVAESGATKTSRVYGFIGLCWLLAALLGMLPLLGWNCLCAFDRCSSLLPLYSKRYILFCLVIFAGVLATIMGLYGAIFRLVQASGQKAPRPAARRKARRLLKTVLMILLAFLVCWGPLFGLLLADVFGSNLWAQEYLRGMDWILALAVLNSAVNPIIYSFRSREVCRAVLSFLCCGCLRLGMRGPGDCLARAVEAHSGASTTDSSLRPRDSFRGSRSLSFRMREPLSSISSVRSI

[4] = target: S1PR1 (Homo sapiens, UniProt P21453); assay: β-arrestin GPCR agonist screen, S1PR1; type: cell-based; conditions: 10 µM ligand
S1PR1, sequence (P21453 whole entry): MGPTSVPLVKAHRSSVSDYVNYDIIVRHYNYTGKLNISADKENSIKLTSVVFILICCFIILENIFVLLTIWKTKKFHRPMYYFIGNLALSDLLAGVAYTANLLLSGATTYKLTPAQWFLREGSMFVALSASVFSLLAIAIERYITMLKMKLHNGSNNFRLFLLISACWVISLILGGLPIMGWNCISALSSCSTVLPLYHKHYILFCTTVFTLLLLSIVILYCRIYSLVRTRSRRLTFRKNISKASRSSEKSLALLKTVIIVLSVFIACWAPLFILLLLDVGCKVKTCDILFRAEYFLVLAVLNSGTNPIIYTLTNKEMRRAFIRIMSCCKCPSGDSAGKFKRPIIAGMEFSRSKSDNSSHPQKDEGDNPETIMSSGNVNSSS
Method in brief: (§1)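 Cell-based β-arrestin recruitment screen, run by a contract lab, at 10 µM ligand in agonist and antagonist modes across 168 GPCRs with known ligands plus 72 orphan GPCRs. Test compounds were bacterial N-acyl amides, taking the most abundant analog of each family from heterologous E. coli expression. Synthetic N-acyl amides were screened the same way.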

[5] = target: S1PR2 (Homo sapiens, UniProt O95136); assay: β-arrestin GPCR agonist screen, S1PR2; type: cell-based; conditions: 10 µM ligand
S1PR2, sequence (O95136 whole entry): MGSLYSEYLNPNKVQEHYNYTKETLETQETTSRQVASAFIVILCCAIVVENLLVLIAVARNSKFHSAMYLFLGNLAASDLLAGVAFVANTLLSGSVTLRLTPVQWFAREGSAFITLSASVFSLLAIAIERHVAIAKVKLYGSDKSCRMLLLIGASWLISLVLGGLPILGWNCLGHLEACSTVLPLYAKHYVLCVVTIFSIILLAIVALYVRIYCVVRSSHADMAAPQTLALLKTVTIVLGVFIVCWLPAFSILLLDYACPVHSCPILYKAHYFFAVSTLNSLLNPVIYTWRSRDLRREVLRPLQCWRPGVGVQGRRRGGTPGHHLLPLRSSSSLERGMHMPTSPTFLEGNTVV
Method in brief: as §1

[6] = target: S1PR3 (Homo sapiens, UniProt Q99500); assay: β-arrestin GPCR agonist screen, S1PR3; type: cell-based; conditions: 10 µM ligand
S1PR3, sequence (Q99500 whole entry): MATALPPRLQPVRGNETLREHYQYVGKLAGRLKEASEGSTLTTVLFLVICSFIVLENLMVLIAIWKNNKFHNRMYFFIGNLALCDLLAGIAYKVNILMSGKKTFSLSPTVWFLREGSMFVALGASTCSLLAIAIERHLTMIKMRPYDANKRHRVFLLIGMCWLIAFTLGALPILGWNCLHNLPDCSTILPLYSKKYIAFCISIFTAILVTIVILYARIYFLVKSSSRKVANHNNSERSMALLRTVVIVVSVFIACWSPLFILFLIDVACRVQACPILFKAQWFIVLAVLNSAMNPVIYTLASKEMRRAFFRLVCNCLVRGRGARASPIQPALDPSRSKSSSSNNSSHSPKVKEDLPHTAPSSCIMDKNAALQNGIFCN
Method in brief: as §1

[7] = target: T3, GPR119 (Homo sapiens, UniProt Q8TDV5); assay: cAMP secondary assay in ACTOne HEK293 cells transfected with GPR119; type: cell-based; conditions: HEK293 cells stably transfected with GPR119 vs not transfected; GPR119 dependent
T3 sequence (Q8TDV5 1-335): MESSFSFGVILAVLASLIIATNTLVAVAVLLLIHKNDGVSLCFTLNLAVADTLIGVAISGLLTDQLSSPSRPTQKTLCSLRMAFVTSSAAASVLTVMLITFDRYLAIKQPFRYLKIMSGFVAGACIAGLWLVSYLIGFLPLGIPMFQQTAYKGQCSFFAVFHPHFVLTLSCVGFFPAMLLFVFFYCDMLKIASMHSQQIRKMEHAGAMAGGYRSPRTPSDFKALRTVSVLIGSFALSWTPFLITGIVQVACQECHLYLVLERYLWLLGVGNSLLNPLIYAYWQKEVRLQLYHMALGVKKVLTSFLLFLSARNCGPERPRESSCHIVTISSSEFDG
Method in brief: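 Orthogonal cAMP read-out used live ACTOne HEK293 cells, which carry a cAMP-sensitive ion channel, read with a membrane potential dye kit. GPR119-transfected cells were compared with parental untransfected cells. Each was exposed to equimolar ligand concentrations, with the endogenous ligand and an ADORA2B agonist as parental-line cAMP control. Relative fluorescence intensity was taken against background. Points were in quadruplicate, SD shown, and EC50 was derived.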

[8] = mice, intravenous delivery; cited from earlier work

SMILES: CCCCCCCC/C=C\CCCCCCCC(=O)OC(CO)CO [2-OG, 2-oleoyl glycerol]
GLP-1 secretion [1]: to the same magnitude

SMILES: CCCCCCCCCCCCCC(O)CC(=O)NCC(=O)O (stereo not shown) [N-3-hydroxypalmitoyl glycine]
activation of G2A (in words) [2]: activate

activation of / interaction with S1PR4 (in words) [3]: interact
SMILES: CCCCCCCCCCCCCC(O)CC(=O)N[C@@H](CCCCN)C(=O)O (stereo partly shown) [N-3-hydroxypalmitoyl lysine]

EC50 [3]: 32 µM | activation of / interaction with S1PR4 (in words) [3]: interact | activation of S1PR1 [4]: did not activate | activation of S1PR2 [5]: did not activate | activation of S1PR3 [6]: did not activate
SMILES: CCCCCCCCCCCCCC(O)CC(=O)N[C@@H](CCCN)C(=O)O (stereo partly shown) [N-3-hydroxypalmitoyl ornithine]

SMILES: CCCCCCCCCCCCCCCC(=O)N[C@@H](C)C(=O)O [N-palmitoyl alanine]
activation of G2A (in words) [2]: activate

cellular cAMP concentration (in words) [7]: increased
SMILES: CCCCCCCC/C=C\CCCCCCCC(=O)NCCO [OEA, oleoylethanolamide]
GLP-1 secretion [1]: to the same magnitude | blood glucose in OGTT [8]: fails to lower blood glucose

activation of / interaction with S1PR4 (in words) [3]: activates | activation of S1PR1 [4]: activates | activation of S1PR2 [5]: activates | activation of S1PR3 [6]: activates
SMILES: CCCCCCCCCCCCC/C=C/[C@@H](O)[C@@H](N)COP(=O)(O)O [S1P, sphingosine-1-phosphate]

— article PMC5777231 (Nature, 2017)
